Source: PubChem (several laboratories)
Many of the other results were omitted from the sample, so hits are more common in it than they were.
HePTP inhibitor: blocks human HePTP tyrosine phosphatase; recombinant HePTP phosphatase activity, OD absorbance; 110,000 tested, 0.64% active; P35236; inhibition, % at 20 µM; in the data active = inhibition above about 50%;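 also: plate controls were vehicle for no effect and reference inhibitor for full effect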
Target sequence (P35236 whole entry, looked up): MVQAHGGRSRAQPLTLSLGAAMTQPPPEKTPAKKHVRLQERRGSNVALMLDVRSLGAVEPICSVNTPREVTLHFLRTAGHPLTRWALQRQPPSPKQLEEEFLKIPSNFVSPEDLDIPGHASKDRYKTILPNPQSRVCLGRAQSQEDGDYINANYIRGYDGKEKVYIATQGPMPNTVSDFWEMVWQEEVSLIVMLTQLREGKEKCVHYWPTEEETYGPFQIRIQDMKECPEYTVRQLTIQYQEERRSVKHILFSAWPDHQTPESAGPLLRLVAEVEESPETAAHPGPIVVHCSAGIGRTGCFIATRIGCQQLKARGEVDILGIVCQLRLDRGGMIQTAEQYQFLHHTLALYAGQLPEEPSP
E coli WT exp: blocks growth of wild type E. coli BW25113; OD600 absorbance; growth inhibition, % at 100 µM; 98,000 tested, 0.15% active; AID 710;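 active = growth inhibition above about 50% at one test dose, limit read from the data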;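 also: growth measured after 20 h incubation at 37 °C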
MMP13 inh: MMP13 (human) collagenase inhibition | P45452 | MMP-13 fTHP FRET cleavage, Mca fluorescence | inhibition, % at 4 µM | 65,000 tested, 0.07% active | AID 570;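 active = inhibition above the mean of compound-free control plate wells plus 3 SD, cut at about 14% in these data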;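 also: 0% = DMSO wells and 100% = wells with reference MMP-13 inhibitor after basal subtraction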
tolC growth inh: growth inhibitors of E. coli BW25113 tolC mutant; AID 573; 65,000 tested, 2.2% active; growth inhibition, % at 10 µM (by protocol); OD615;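 active = growth inhibition at or above a cutoff equal to the mean over every tested compound plus 3 SD, cut at about 60% in these data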;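 also: growth measured after 20 h incubation at 37 °C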
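Doses: one dose of 10 µM final / Material: E. coli BW25113 ΔtolC::kan, tolC deletion mutant strain / Buffer or medium: LB with kanamycin 50 µg/mL / Evaluation: percent growth inhibition / Detection: optical density read at 615 nm / Incubation: 37 °C, 20 h exposure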
E coli RNAP: Escherichia coli RNA polymerase inhibition | 62,000 tested, 0.2% active | E. coli RNA polymerase, fluorescence transcription assay | P0A8V2 | inhibition, %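 (tested at 10 µM)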; in the data active = inhibition above about 20%;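 also: 0% = enzyme without compound and 100% = no enzyme blank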
AP ELISA ortho: orthogonal test for alternative complement pathway inhibitors | Human serum alternative complement pathway, LPS-coated ELISA, C3 deposition; tested in compound mixtures | inhibition, % at 5 µM | 62,000 tested, 0.08% active | AID 1235;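 active = inhibition above 30% in each of the two pooled mixtures holding the compound, so the lower value exceeds 30%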;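 also: 0% = serum in Mg-EGTA without compound and 100% = EDTA serum blank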
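Assay system: Human serum alternative complement pathway, C3 deposition on LPS-coated wells | Incubation: 1 h serum-compound exposure at 37 °C | Doses: 5 µM per compound in ten-compound mixtures | Read-out: Percent inhibition | Technique: ELISA with HRP anti-human C3 antibody, TMB substrate, absorbance 450 nm | Replication: Two pool placements per compound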
* = called active by the depositor; . = no result given; ! = a repeat was not active.

SMILES	HePTP inhibitor	E coli WT exp	MMP13 inh	tolC growth inh	E coli RNAP	AP ELISA ortho
CCOC(=O)C1=C(C)NC(SCC(=O)Nc2cc(C)on2)=C(C#N)C1c1cccs1 (stereo unspecified)	-1	-1	1	94*	8	-6
COc1ccc2nc3c(cc2c1)c(NC(=O)c1cccs1)nn3CC(C)C	2	-15	-62	78*	-4	9
CCCN1C(=O)c2ccccc2NC1c1ccc(-c2ccccc2[N+](=O)[O-])o1 (stereo unspecified)	1	.	.	.	.	.
COc1ccccc1N=c1oc2cc(O)ccc2cc1C(N)=O	-4	0	-244	16	-5	11
O=C(CSc1nnc(Cc2cccs2)n1Cc1ccco1)Nc1cccc(Cl)c1	14	-4	1	8	7	11
COc1ccc(/C=C2\SC(=S)N(C(C(=O)O)C(C)C)C2=O)cc1OC (stereo unspecified)	-7	.	.	.	.	.
CCCCN(CC)S(=O)(=O)c1ccc(C(=O)Nc2nnc(-c3cccs3)o2)cc1	13	-1	2	99*	4	5
COc1ccccc1OCC(=O)Nc1ccc(-c2nc3ccccc3[nH]2)cc1	4	.	.	.	.	.
Cc1cc(C)c(O)c(-c2cc(C(=O)Nc3ccc(S(=O)(=O)N4CCOCC4)cc3)[nH]n2)c1	4	-10	0	91*	8	6
CCOC(=O)c1cc2sc(C)cc2n1C(C)C(=O)OCC (stereo unspecified)	15	6	1	62*	4	0
O=C(O)CCCCCN1C(=O)C(=O)/C(=C(/O)c2ccccc2)C1c1ccccc1F (stereo unspecified)	9	.	.	.	.	.
Oc1c(CN2CCCCC2)cc(COCc2ccccc2)c2cccnc12	5	30	-2	100*	7	14
CCOC(=O)c1c(-c2cccs2)csc1NC(=O)CNCCN1CCOCC1	.	1	.	.	.	.
c1ccc(-c2cccc(-c3ccccn3)n2)nc1	9	68*	6	73*	-6	12
Cc1ccc(C2C3=C(CC(C)(C)CC3=O)OC3=C2C(=O)CC(C)(C)C3)o1	-18	.	.	.	.	.
Clc1ccc(OCCSc2nnnn2C2CCCCC2)cc1	.	1	.	.	.	.
CC1=NN(c2ccc(Cl)c(Cl)c2)C(=O)/C1=C/c1ccc2c(c1)OCO2	9	.	.	.	.	.
Cc1ccc(C(C)C)c(OCCOc2ccc(Cl)cc2/C=N/n2cnnc2)c1	0	.	.	.	.	.
O=C(Nc1nc(-c2ccccc2)ns1)c1cccs1	10	-4	2	64*	2	14
Cc1cccc(N2CCN(C(=O)C34CC5CC(CC(C5)C3)C4)CC2)c1C	5	-6	1	63*	6	8
Cc1cc(I)ccc1S(=O)(=O)NCCCN1CCOCC1	-10	.	.	.	.	.
Cc1ccc(NC(=O)CN(C)S(=O)(=O)c2cccc3nsnc23)cc1C	-1	-5	2	19	-2	14
O=c1oc2cc([N+](=O)[O-])ccc2nc1/C=C(\O)c1cccs1	76*	.	.	.	.	.
c1ccc(CN2CCN(c3nc(-c4ccccc4)nc(-n4ccnc4)n3)CC2)cc1	-4	-5	6	65*	8	-9
Cc1cc(NC(=O)c2c(-c3c(Cl)cccc3Cl)noc2C)ccc1Br	-13	.	.	.	.	.
SMILES	HePTP inhibitor	E coli WT exp	MMP13 inh	tolC growth inh	E coli RNAP	AP ELISA ortho
O=C(COc1cccc(C(F)(F)F)c1)Nc1ccc(S(=O)(=O)N2CCCC2)cc1	9	-7	2	64*	.	2
C/C(=C\C(=O)c1ccc(Br)cc1)Nc1cccc(O)c1	-13	.	.	.	.	.
Cc1cccc(Nc2nc(-c3ccccn3)cs2)n1	-2	37	-12	98*	10	0
CCCCn1c(=O)n(Cc2cccc(F)c2)c(=O)c2c1ncn2Cc1ccco1	1	-6	2	65*	6	-2
COc1ccc(C2C(C(=O)OCC3CCCO3)=C(C)NC3=C2C(=O)CC(C)(C)C3)c(OC)c1OC (stereo unspecified)	-11	.	.	.	.	.
CCn1cc(C(=O)OCc2ccccc2)c(=O)c2ccc(C)nc21	2	31	6	56	7	2
Cc1ccccc1/C=N/N1CCN(Cc2ccc(Cl)cc2)CC1	105*	.	.	.	.	.
Cc1ccc2[nH]c(=O)c(CN(Cc3nnnn3Cc3ccccc3)C3CCCC3)cc2c1	-8	-4	-10	74*	-1	-5
Oc1ccccc1-c1cc(-c2cccc(F)c2)n[nH]1	7	24	0	100*	7	3
CCN1C(=S)SC(=O)C1=C1C=C(C)N(CCO)C(C)=C1	2	3	13	-5	12	2
O=C(Nc1cccc(Oc2ccc(C(=O)O)c(C(=O)O)c2)c1)c1ccc(-c2ccccc2)cc1	102*	.	.	.	.	.
Cc1ccc2c(c1)c(N=Nc1nnc3c(n1)[nH]c1ccccc13)c(O)n2C	87*	.	.	.	.	.
